The target in assay [1] is Sigma 2 receptor. Briefly: Sigma 2 binding assay was done rat liver membrane, by labeling the binding site with [3H]DTG (DuPont-NEN) in the presence of […]-pentazocine (100 nM).
The target in assay [2] is Dopamine receptor D2 and D3 (Rattus norvegicus, UniProt P19020+P61169). The experiment in a line: In vitro binding affinity for D2/D3 receptors in rat striatal homogenates by [125I]NCQ298 displacement.
In assay [3] the target is Sigma 2 receptor. The experiment in a line: Sigma 2 binding assay was done rat liver membrane, by labeling the binding site with [3H]-DTG (DuPont-NEN) in the presence of […]-pentazocine (100 nM). The method, boiled down: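 P2 membranes from male Sprague-Dawley rat liver (35 µg protein) with 3 nM [3H]DTG plus 100 nM unlabelled (+)-pentazocine to mask σ1, 50 mM Tris-HCl pH 8.0, 120 min, 25 °C; GF/B filtration; nonspecific with 5 µM DTG. IC50 in triplicate from 5-10 concentrations, Ki via Cheng-Prusoff (Kd 17.9 nM), mean ± SEM.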

Assay [4] has as its target T1, Sodium-dependent dopamine transporter (Rattus norvegicus, UniProt P23977). Briefly: Binding affinity for dopamine transporter was determined in rat striatal membrane. The class given is cell membranes.
Assay [5] deals with T2, Sodium-dependent serotonin transporter (Rattus norvegicus, UniProt P31652). Briefly: Binding affinity for serotonin transporter was determined in rat cortical membrane. The class given is cell membranes.
T2 sequence (P31652 whole entry): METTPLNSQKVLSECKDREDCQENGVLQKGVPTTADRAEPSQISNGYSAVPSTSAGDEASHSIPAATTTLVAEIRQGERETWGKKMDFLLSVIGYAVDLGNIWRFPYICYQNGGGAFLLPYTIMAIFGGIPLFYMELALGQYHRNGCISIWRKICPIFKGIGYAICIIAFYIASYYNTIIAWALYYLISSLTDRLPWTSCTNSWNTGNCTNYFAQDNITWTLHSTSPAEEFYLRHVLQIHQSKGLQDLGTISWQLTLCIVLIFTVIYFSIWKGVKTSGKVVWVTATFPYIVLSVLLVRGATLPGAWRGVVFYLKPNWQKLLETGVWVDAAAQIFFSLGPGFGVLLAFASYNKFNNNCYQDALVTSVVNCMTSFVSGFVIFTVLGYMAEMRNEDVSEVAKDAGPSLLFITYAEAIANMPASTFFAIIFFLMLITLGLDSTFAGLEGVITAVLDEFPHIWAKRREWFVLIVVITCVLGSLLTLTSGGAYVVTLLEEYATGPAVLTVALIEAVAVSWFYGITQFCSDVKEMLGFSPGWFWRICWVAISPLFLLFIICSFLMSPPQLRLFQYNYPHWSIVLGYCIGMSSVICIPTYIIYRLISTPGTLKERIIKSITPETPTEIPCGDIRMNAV
In assay [6] the target is T1, Sodium-dependent dopamine transporter. The experiment in a line: Binding affinity for dopamine transporter was determined in rat striatal membrane. The class given is cell membranes, Striatum.
Assay [7] addresses T2, Sodium-dependent serotonin transporter. Briefly: Binding affinity for serotonin transporter was determined in rat cortical membrane. The class given is cell membranes.

For 28 compounds, Ki results are on record in ChEMBL document CHEMBL1130429 (J Med Chem, 1997).

T1 sequence (P23977 whole entry): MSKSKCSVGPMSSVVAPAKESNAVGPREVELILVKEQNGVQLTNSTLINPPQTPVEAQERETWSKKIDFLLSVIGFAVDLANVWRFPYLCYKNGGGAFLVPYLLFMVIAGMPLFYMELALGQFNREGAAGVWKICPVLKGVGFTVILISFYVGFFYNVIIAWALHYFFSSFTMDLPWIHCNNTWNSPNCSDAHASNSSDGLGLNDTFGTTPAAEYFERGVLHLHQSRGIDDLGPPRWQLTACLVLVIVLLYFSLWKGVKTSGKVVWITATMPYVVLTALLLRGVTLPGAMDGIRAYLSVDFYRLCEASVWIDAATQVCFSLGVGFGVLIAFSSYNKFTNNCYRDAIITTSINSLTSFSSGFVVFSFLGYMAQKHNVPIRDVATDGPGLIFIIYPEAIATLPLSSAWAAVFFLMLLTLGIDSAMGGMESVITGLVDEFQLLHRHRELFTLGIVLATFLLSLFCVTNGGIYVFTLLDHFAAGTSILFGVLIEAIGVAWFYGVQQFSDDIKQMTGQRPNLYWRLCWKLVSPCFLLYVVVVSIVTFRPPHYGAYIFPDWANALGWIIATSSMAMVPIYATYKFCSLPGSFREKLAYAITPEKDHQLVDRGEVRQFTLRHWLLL

With `O[C@@H]1CCN(Cc2cccc(I)c2)C[C@H]1N1CCC2(CCc3ccccc32)CC1`, the inhibition constant (Ki) on Sigma 2 receptor [1] was 224 nM; in assay [2] it was greater than 1000 nM.

`O[C@@H](CN1CCC2(CCc3ccccc32)CC1)c1cccc(Br)c1`: the Ki was greater than 1000 nM in assay [2] and 12.7 nM at Sigma 2 receptor [3].

For `CN1CC2(CCN([C@@H]3CN(Cc4cccc(I)c4)CC[C@H]3O)CC2)c2ccccc21`, the Ki on Sigma 2 receptor [1] is 139 nM; in assay [2] it was greater than 1000 nM.

Regarding `O=C(CN1C2CCC1CC(c1ccccc1)C2)c1ccc(F)cc1` (stereo unspecified), the Ki in assay [4] was found to be 222 nM; at Sigma 2 receptor [3], 73.3 nM.

`OC(CN1C2CCC1CC(c1ccccc1)C2)c1ccc(Br)cc1` (stereo unspecified): the Ki was found to be 5092 nM in assay [2], 73.8 nM in assay [4], 30.1 nM in assay [5] and 11.3 nM at Sigma 2 receptor [3].

With `OC(CN1C2CCC1CC(c1ccccc1)C2)c1cccc(Br)c1` (stereo unspecified), the Ki in assay [2] worked out at 2658 nM; in assay [4], 23.6 nM; in assay [5] it was 27 nM; at Sigma 2 receptor [3] it was 9.87 nM.

As to `O[C@@H]1CCCC[C@H]1N1CCC2(CCc3ccccc32)CC1`, the Ki is 30 nM on Sigma 2 receptor [1] and greater than 1000 nM in assay [2].

As for `O=C(CCCN1C2CCC1CC(c1ccccc1)C2)c1ccc(F)cc1` (stereo unspecified), the Ki in assay [2] is 16.3 nM; in assay [4], 129 nM; in assay [5] it was 88.6 nM; at Sigma 2 receptor [3], 15.4 nM.

In the case of `OC(Cc1ccc(Br)cc1)CN1C2CCC1CC(c1ccccc1)C2` (stereo unspecified), the Ki came to 1490 nM in assay [2], 306 nM in assay [6], 234 nM in assay [7] and 4.95 nM on Sigma 2 receptor [3].

`OC(CN1C2CCC1CC(c1ccccc1)C2)c1ccccc1Br` (stereo unspecified): the Ki turned out to be 67.2 nM in assay [4] and 7.71 nM at Sigma 2 receptor [3].

Turning to `O[C@H]1CCN(Cc2ccc(F)cc2)C[C@@H]1N1C2CCC1CC(c1ccccc1)C2` (stereo partly specified), the Ki in assay [2] turned out to be 8795 nM; in assay [4], 4180 nM; in assay [5], 9200 nM; on Sigma 2 receptor [3], 260 nM.

Regarding `CN1CC2(CCN(C[C@H](O)Cc3ccc(Br)cc3)CC2)c2ccccc21`, the inhibition constant (Ki) at Sigma 2 receptor [1] was 22.9 nM; in assay [2], greater than 1000 nM.

Regarding `CN1CC2(CCN([C@@H]3CCCC[C@H]3O)CC2)c2ccccc21`, the Ki was greater than 1000 nM in assay [2] and 357 nM on Sigma 2 receptor [3].

For the compound `O[C@@H]1Cc2ccccc2C[C@H]1N1CCC2(CCc3ccccc32)CC1`, the Ki in assay [2] is greater than 1000 nM.

As to `O[C@H]1CCN(Cc2cccc(I)c2)C[C@@H]1N1C2CCC1CC(c1ccccc1)C2` (stereo partly specified), the Ki in assay [2] is 1967 nM; in assay [4], 1070 nM; in assay [5] it was 4430 nM; at Sigma 2 receptor [3] it was 275 nM.

Take `CN1CC2(CCN([C@@H]3Cc4ccccc4C[C@H]3O)CC2)c2ccccc21`: in assay [2], the Ki is given as greater than 1000 nM.

Consider `CN1CC2(CCN(C[C@H](O)c3cccc(Br)c3)CC2)c2ccccc21`, for which the Ki was 99.2 nM at Sigma 2 receptor [1] and greater than 1000 nM in assay [2].

Regarding `O=C(CCCN1CCC2(CCc3ccccc32)CC1)c1ccc(F)cc1`, the Ki at Sigma 2 receptor [1] is 3.3 nM.

For the compound `O[C@H]1Cc2ccccc2C[C@@H]1N1C2CCC1CC(c1ccccc1)C2` (stereo partly specified), the Ki in assay [2] is 3385 nM; in assay [6], 1070 nM; in assay [7], 1680 nM.

For the compound `OC(CN1C2CCC1CC(c1ccccc1)C2)c1ccccc1` (stereo unspecified), the Ki in assay [6] turned out to be 41.5 nM; on Sigma 2 receptor [3] it was 32.7 nM.

`OC(CCCN1C2CCC1CC(c1ccccc1)C2)c1ccc(F)cc1` (stereo unspecified) registered a Ki in assay [6] of 464 nM.

In the case of `O[C@H](Cc1ccc(Br)cc1)CN1CCC2(CCc3ccccc32)CC1`, the Ki is 8.8 nM at Sigma 2 receptor [1] and greater than 1000 nM in assay [2].

Take `CN1CC2(CCN([C@@H]3CN(Cc4ccc(F)cc4)CC[C@H]3O)CC2)c2ccccc21`: the Ki in assay [2] is listed as greater than 1000 nM.

As for `OC(CN1C2CCC1CC(c1ccccc1)C2)c1c(Cl)cccc1Cl` (stereo unspecified), the Ki in assay [4] stood at 42 nM; at Sigma 2 receptor [3], 15.9 nM.

As for `O[C@@H]1CCN(Cc2ccc(F)cc2)C[C@H]1N1CCC2(CCc3ccccc32)CC1`, the Ki on Sigma 2 receptor [1] was 67 nM; in assay [2], greater than 1000 nM.

As to `CN1CC2(CCN(CCCC(=O)c3ccc(F)cc3)CC2)c2ccccc21`, the figures for the Ki (in assay [2]; on Sigma 2 receptor [3]) were 56.5 nM and 60.8 nM, respectively.

For `OC(CN1C2CCC1CC(c1ccccc1)C2)c1ccc(Cl)c(Cl)c1` (stereo unspecified), the Ki was found to be 23.6 nM in assay [4] and 18.8 nM on Sigma 2 receptor [3].

As for `O[C@H]1CCCC[C@@H]1N1C2CCC1CC(c1ccccc1)C2` (stereo partly specified), the Ki in assay [2] was greater than 38000 nM; in assay [6], 2810 nM; in assay [7], 3420 nM; at Sigma 2 receptor [3], 118 nM.
